According to ChEMBL document CHEMBL4477209, “Indole-2-carboxamide-based MmpL3 Inhibitors Show Exceptional Antitubercular Activity in an Animal Model of Tuberculosis Infection” (J Med Chem, 2016):
Calls of active or inactive are those of the source. No cut-off for these calls is given here.

How the values were obtained:
[1] = tested on: Mycobacterium tuberculosis; test: Antimycobacterial activity against Mycobacterium tuberculosis H37Rv assessed as growth inhibition at 0.0313 times MIC after 7 to 14 days in presence of 0.5 times MIC of rifampin by alamar blue assay based by Bliss synergy model analysis; type: functional
In short: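 Checkerboard of 2-fold dilutions, 4.0 to 0.0313 × MIC of each drug combined with rifampin. M. tuberculosis H37Rv at 1 × 10^4 CFU per well in 200 μL. Single-drug, blank and full-growth controls included. alamarBlue read-out, percent inhibition calculated. Bliss independence applied to wells below 1 × MIC; Δfaxy > 0 taken as synergy, < 0 as antagonism.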

[2] = tested on: Mycobacterium tuberculosis; test: Antimycobacterial activity against Mycobacterium tuberculosis H37Rv infected in BALB/c mouse model assessed as reduction in CFU counts in lung at 200 mg/kg administered daily via oral gavage for 5 days per week measured after 28 days post dosage relative to control; type: functional
In short: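 Bactericidal-dose model in aerosol-infected BALB/c mice given 25, 50, 100 or 200 mg/kg orally in 0.5% carboxymethylcellulose in water for 4 weeks. Lung CFU compared with the count at treatment initiation; survival also recorded.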

[3] = Stability in rat hepatocytes assessed as compound remaining at 1 uM after 2 hrs; type: ADME, cell-based, Hepatocyte; details: read-out: Stability
In short: (§1)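 Hepatocytes from human, mouse, rat or dog incubated with 1 μM starting concentration for 2 h; percent of parent compound remaining.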

[4] = Oral bioavailability in BALB/c mouse at 100 mg/kg administered for 30 to 120 mins followed by Mycobacterium tuberculosis H37Rv addition to compound treated serum incubated for 7 days by alamar blue reagent based serum inhibition titration assay; type: ADME, organism-based; details: in vivo
In short: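 Six-week-old female BALB/c mice (20 g) given one oral dose as suspension in 0.5% CMC in water; isoniazid 10 mg/kg as positive control, vehicle as negative. Serum collected at 30, 60 and 120 min, pooled from three mice per time point, 2-fold serially diluted. 10^4 CFU H37Rv added per well, 7 days at 37 °C. alamarBlue added for 16−18 h, fluorescence read at Ex544/Em590 and plotted against serum titration.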

[5] = Stability in human hepatocytes assessed as compound remaining at 1 uM after 2 hrs; type: ADME, cell-based, Hepatocyte; details: read-out: Stability; in short: as §1
[6] = Tmax in BALB/c mouse plasma at 100 mg/kg administered via oral gavage after 0.25 to 24 hrs by LC-MS analysis; type: ADME, organism-based
In short: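 Female BALB/c mice (20 g) got a single 100 mg/kg oral gavage dose. Three animals were sacrificed per time point at 0, 0.25, 0.5, 1, 2, 4, 8 and 24 h. Cardiac blood was spun at 12 000g, 4 °C for plasma. Lungs were bead-beaten in water and the supernatant taken. Both matrices were quantified by LC-MS/MS with an indole-2-carboxamide internal standard. Parameters came from noncompartmental analysis.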

[7] = tested on: Mycobacterium tuberculosis; test: Antimycobacterial activity against Mycobacterium tuberculosis H37Rv infected in BALB/c mouse model assessed as reduction in CFU counts in lungs administered daily via oral gavage for 5 days per week measured after 14 to 28 days post dosage relative to control; type: functional, organism-based
In short: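 Female BALB/c mice, 4-6 weeks old, aerosol-infected with H37Rv (about 10^3 CFU); five mice taken on day 1 for lung implantation CFU. From day 1, 12.5, 25, 50 or 100 mg/kg in 0.5% carboxymethylcellulose by daily oral gavage, 5 days/week. Ethambutol 100 mg/kg as positive control, untreated infected mice as negative, 5 mice per group. Lung homogenates plated on 7H11 selective agar on days 14 and 28.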

[8] = Mutagenicity in Salmonella typhimurium TA98 assessed as increase in ratio of revertant colonies at 5000 microg/plate in presence of S9 liver fraction relative to control; type: toxicity, subcellular; details: salmonella enterica subsp. enterica serovar typhimurium
In short: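 Bacterial reverse mutation test in S. typhimurium TA98 with S9 liver fraction, at 500 and 5000 μg/plate. Revertant colony count expressed as a ratio to the DMSO solvent control; 2-aminoanthracene as positive control.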

[9] = Mutagenicity in Salmonella typhimurium TA100; type: toxicity; details: salmonella enterica subsp. enterica serovar typhimurium
[10] = biological target: T1, Nuclear receptor subfamily 1 group I member 3 (Homo sapiens, UniProt Q14994); test: Transactivation of CAR (unknown origin) assessed as upregulation of CYP2B6 at 3 to 8 microg/ml; type: ADME
T1 sequence (Q14994 whole entry): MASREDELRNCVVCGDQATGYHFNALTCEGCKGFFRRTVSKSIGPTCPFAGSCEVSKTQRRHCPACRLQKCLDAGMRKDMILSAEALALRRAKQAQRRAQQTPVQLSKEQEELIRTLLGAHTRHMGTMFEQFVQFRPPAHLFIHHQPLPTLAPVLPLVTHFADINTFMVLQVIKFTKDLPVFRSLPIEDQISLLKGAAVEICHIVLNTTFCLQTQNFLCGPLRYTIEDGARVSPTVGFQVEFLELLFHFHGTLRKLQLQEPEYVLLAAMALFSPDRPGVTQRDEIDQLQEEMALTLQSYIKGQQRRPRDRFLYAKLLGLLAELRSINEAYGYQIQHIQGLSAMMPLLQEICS
In short: (§2)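 Nuclear receptor reporter-gene induction assay, with reporters coupled to PXR, CAR or AhR. Compound was tested at 0.1–1, 3 and 8 μg/mL. Positive controls were rifampin for PXR, CITCO for CAR and 3-methylcholanthrene for AhR.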

[11] = Permeability across basolateral to apical side in human Caco2 cells; type: ADME, cell-based; details: Caco-2, read-out: permeability
[12] = biological target: T2, Nuclear receptor subfamily 1 group I member 2 (Homo sapiens, UniProt O75469); test: Transactivation of PXR (unknown origin) assessed as upregulation of CYP3A4 at 0.1 to 1 microg/ml; type: ADME; in short: as §2
T2 sequence (O75469 whole entry): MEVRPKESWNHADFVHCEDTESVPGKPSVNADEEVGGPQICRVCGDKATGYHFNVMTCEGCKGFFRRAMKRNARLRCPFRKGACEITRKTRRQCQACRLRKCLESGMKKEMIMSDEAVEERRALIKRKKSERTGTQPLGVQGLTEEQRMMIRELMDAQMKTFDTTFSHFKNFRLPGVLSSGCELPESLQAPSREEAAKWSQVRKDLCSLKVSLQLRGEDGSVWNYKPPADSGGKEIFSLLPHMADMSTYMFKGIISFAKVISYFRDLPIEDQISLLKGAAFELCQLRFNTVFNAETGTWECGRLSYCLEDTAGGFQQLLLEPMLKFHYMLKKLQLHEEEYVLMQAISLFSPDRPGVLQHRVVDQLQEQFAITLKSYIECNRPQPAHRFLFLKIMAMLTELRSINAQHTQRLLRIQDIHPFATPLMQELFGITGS

Cytochrome P450 2C9 = Cytochrome P450 2C9 (Homo sapiens, UniProt P11712); test: Inhibition of CYP2C9 (unknown origin); type: ADME
[13] = tested on: Mycobacterium tuberculosis; test: Antimycobacterial activity against Mycobacterium tuberculosis H37Rv infected in BALB/c mouse model assessed as protection against mouse mortality at 12.5 to 100 mg/kg administered daily via oral gavage for 5 days per week measured after 14 to 28 days post dosage; type: functional, organism-based
[14] = Mutagenicity in Salmonella typhimurium TA1537; type: toxicity; details: salmonella enterica subsp. enterica serovar typhimurium
[15] = Stability in human liver microsomes assessed as compound remaining at 3 uM after 1 hr; type: ADME, Microsome; details: read-out: Stability
In short: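 Human liver microsomes incubated with 3 μM starting concentration for 1 h; percent of compound remaining.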

[16] = Stability in dog hepatocytes assessed as compound remaining at 1 uM after 2 hrs; type: ADME, cell-based, Canis lupus familiaris, Hepatocyte; details: read-out: Stability; in short: as §1

Cytochrome P450 2C9, sequence (P11712 whole entry): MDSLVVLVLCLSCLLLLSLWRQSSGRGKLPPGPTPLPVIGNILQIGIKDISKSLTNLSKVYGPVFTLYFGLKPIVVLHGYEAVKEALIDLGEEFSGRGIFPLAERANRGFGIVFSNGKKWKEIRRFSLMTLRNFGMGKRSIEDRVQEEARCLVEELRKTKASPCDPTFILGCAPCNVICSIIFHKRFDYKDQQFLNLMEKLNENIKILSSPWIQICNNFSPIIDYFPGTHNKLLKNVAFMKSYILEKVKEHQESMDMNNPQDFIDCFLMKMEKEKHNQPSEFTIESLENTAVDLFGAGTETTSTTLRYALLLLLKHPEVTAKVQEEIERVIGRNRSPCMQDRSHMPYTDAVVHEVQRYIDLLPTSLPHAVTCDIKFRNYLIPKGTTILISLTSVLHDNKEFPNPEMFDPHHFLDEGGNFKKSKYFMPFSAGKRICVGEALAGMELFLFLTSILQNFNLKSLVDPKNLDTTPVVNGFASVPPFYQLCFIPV

Q: With `C[C@@H]1[C@H]2C[C@@H](C[C@H]1NC(=O)c1cc3c(F)cc(F)cc3[nH]1)C2(C)C` as the compound, how does the “growth inhibition (GI)” value [1] read?
A: 90.5%

Q: And the Activity [2]?
A: 0.6 log10CFU

Q: What about the remaining at 2 h, 1 µM [3] of the same compound?
A: 0.7%

Q: And the Drug uptake [4]?
A: Active

Q: And the remaining at 2 h, 1 µM [5]?
A: 52%

Q: What about the Tmax [6] of the same compound?
A: 4 h

Q: And the Activity [7]?
A: Dose-dependent effect

Q: And the “fold change (FC)” value [8]?
A: 2

Q: What about the Activity [9] of the same compound?
A: Non-Toxic

Q: And the Activity [10]?
A: Active

Q: What about the Papp B→A [11] of the same compound?
A: 0.25 ×10⁻⁶ cm/s

Q: And the Activity [12]?
A: Not Active

Q: And the “inhibition (INH)” value (Cytochrome P450 2C9)?
A: -5.2%

Q: And the Activity [13]?
A: Active

Q: What about the Activity [14] of the same compound?
A: Non-Toxic

Q: What about the remaining at 1 h, 3 µM [15] of the same compound?
A: 69.5%

Q: What about the remaining at 2 h, 1 µM [16] of the same compound?
A: 18%
